# In ChEMBL document CHEMBL1122242, “Phenylenebis(oxy)bis[2,2-dimethylpentanoic acid]s: agents that elevate high-density lipoproteins” (1983):
# Legend:
# Format in all cases: functional
# [1] = organism: Rattus norvegicus; test: Hypolipidemic effects(plasma TG) in male rats
# How it was run: (§1)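 Male rats, 10 per group, fed 7 days on chow with 10% fat (5.5% added peanut oil), 1.5% cholesterol and 0.1% cholic acid. Oral gavage on days 4-7 in 4% acacia, usually 50 mg/kg daily. Fasted overnight, killed day 8, atrial blood into EDTA. Plasma cholesterol, TG and HDL cholesterol (after MnCl2/heparin precipitation) by Autoanalyzer. % change vs controls, Student's t test.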
# [2] = system: Rattus norvegicus; test: Hypolipidemic effects (low-density lipoprotein (LDL) cholesterol) in male rats; Compound was screening orally at 50 mg/Kg; how it was run: as §1
# [3] = organism: Rattus norvegicus; test: Hypolipidemic effects(liver weight) in male rats; how it was run: as §1
# [4] = system: Rattus norvegicus; test: Hypolipidemic effects (high-density lipoprotein (HDL) cholesterol) in male rats; Compound was screening orally at 50 mg/Kg; how it was run: as §1
# [5] = organism: Rattus norvegicus; test: Hypolipidemic effects(plasma cholesterol) in male rats; how it was run: as §1
# [6] = system: Rattus norvegicus; test: Hypolipidemic effects (high-density lipoprotein (HDL) cholesterol) in male rats;Compound was screening orally at 50 mg/Kg; how it was run: as §1
# [7] = system: Rattus norvegicus; test: Hypolipidemic effects (low-density lipoprotein (LDL) cholesterol) in male rats;Compound was screening orally at 50 mg/Kg; how it was run: as §1
SMILES,Change [1] [%],Change [2] [%],Change [3] [%],Change [4] [%],Change [5] [%],Change [6] [%],Change [7] [%]
COC(=O)C(C)(C)CCCOc1ccc(C(=O)c2ccc(OCCCC(C)(C)C(=O)OC)cc2)cc1,0,0,0,0,0,–,–
CC(C)(CCCOc1ccc(OCCCC(C)(C)C(=O)O)c(Cc2ccccc2)c1)C(=O)O,0,-71,14,389,-44,–,–
CC(C)(CCCOc1ccc([S+]([O-])CCCC(C)(C)C(=O)O)cc1)C(=O)O (stereo not drawn),16,-31,19,289,-33,–,–
COC(=O)C(C)(C)CCCOc1ccc(OCCCC(C)(C)C(=O)OC)c(C(C)(C)C)c1,0,-41,11,171,-34,–,–
COC(=O)C(C)(C)CCCOc1ccc(OCCCC(C)(C)C(=O)OC)c(OC)c1,0,-31,30,–,-26,566,–
CC(C)(CCCOc1ccc(OCCCC(C)(C)C(=O)O)c([S+]([O-])c2ccccc2)c1)C(=O)O (stereo not drawn),-21,-58,16,599,-27,–,–
COC(=O)c1cc(OCCCC(C)(C)C(=O)OC)cc(OCCCC(C)(C)C(=O)OC)c1,0,0,0,0,0,–,–
CC(C)(CCCOc1ccc(OCCCC(C)(C)C(=O)O)c(S(=O)(=O)c2ccccc2)c1)C(=O)O,35,-53,10,303,-32,–,–
CCC(=O)c1cc(OCCCC(C)(C)C(=O)OC)ccc1OCCCC(C)(C)C(=O)OC,0,-57,40,–,0,723,–
COC(=O)C(C)(C)CCCSc1ccc(Cl)c(SCCCC(C)(C)C(=O)OC)c1,0,-52,0,56,-53,–,–
CC(C)(CCCCOc1cccc(OCCCCC(C)(C)C(=O)O)c1)C(=O)O,41,-52,18,–,-37,317,–
CCOC(=O)C(C)(C)CCCCCCOc1ccc(OCCCCCCC(C)(C)C(=O)OCC)cc1,0,-29,0,0,-26,–,–
COC(=O)C(C)(C)CCCOc1ccc(-c2ccccc2)c(OCCCC(C)(C)C(=O)OC)c1,0,-25,6,–,0,40,–
COC(=O)C(C)(C)CCCOc1cccc(OCCCC(C)(C)C(=O)OC)c1[N+](=O)[O-],0,-43,5,109,-33,–,–
CC(C)(CCOc1ccc(OCCC(C)(C)C(=O)O)cc1)C(=O)O,0,–,40,–,-33,370,–
CC(C)(CCCOc1ccc(OCCCC(C)(C)C(=O)O)c(C(F)(F)F)c1)C(=O)O,0,-45,39,674,0,–,–
COC(=O)C(C)(C)CCCOc1cccc(OCCCC(C)(C)C(=O)OC)c1C(C)=O,0,–,0,0,-38,–,-40
COC(=O)C(C)(C)CCCOc1ccc(OCCCC(C)(C)C(=O)OC)c(Br)c1,-39,–,30,–,-45,728,–
CCCCCc1cc(OCCCC(C)(C)C(=O)OC)cc(OCCCC(C)(C)C(=O)OC)c1,-32,-67,8,47,-57,–,–
CC(C)(CCCOc1ccc(OCCCC(C)(C)C(=O)O)c(C(=O)O)c1)C(=O)O,0,-17,0,–,0,0,–
COC(=O)C(C)(C)CCCOc1ccc(C)c(OCCCC(C)(C)C(=O)OC)c1,0,-64,4,38,-55,–,–
CC(=O)OCC(C)(C)CCCOc1ccc(OCCCC(C)(C)COC(C)=O)c(-c2ccccc2)c1,0,-36,19,602,0,–,–
Cc1ccc(-c2cc(OCCCC(C)(C)C(=O)O)ccc2OCCCC(C)(C)C(=O)O)cc1,-27,–,0,66,-32,–,-42
